From ChEMBL document CHEMBL1955834, “Disparate SAR data of griseofulvin analogues for the dermatophytes Trichophyton mentagrophytes, T. rubrum, and MDA-MB-231 cancer cells” (J Med Chem, 2012)
Calls of active or inactive are those of the source. The calls are words filed in the database; no cut-off is given here.

How the values were obtained:
[1] = system: Trichophyton mentagrophytes; assay: Antifungal activity against Trichophyton mentagrophytes IBT 2724 after 7 days by micro broth dilution method; type: functional, organism-based; settings: IBT 2724, 168 h
Procedure, shortened: (§1)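 T. mentagrophytes IBT2724 was tested by broth microdilution using an 8-fold dilution series of 10 concentrations from 50 μM down to 0.4 μM, with 1% DMSO. The inoculum was prepared per CLSI M38-A2, adjusted to OD530 0.90–1.5 and diluted 50-fold in RPMI/MOPS at pH 7.00. Plates ran 7 days at 37 °C with an OD read-out. IC50 came from a variable-slope sigmoidal fit.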

Trichophyton rubrum [2] = assay: Antifungal activity against Trichophyton rubrum IBT 29284 after 7 days by micro broth dilution method; type: functional, organism-based; settings: IBT 29284, 168 h
Procedure, shortened: (§2)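 T. rubrum IBT29284 was tested by broth microdilution using a 4-fold dilution series of 10 concentrations from 50 μM down to 0.2 μM, with 1% DMSO. The inoculum followed CLSI M38-A2, set to OD530 0.90–1.5 and diluted 50-fold in RPMI/MOPS at pH 7.00. Incubation was 7 days at 37 °C, read by OD. IC50 came from a variable-slope sigmoidal fit.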

MDA-MB-231 [3] = assay: Cytotoxicity against human MDA-MB-231 cells assessed as cell viability after 48 hrs by MTT assay; type: functional, cell-based; settings: MDA-MB-231, 48 h
Procedure, shortened: (§3)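 MDA-MB-231 cells were grown in L-15 with 10% FCS at 37 °C and seeded at (2-3) × 10^4 per well. Exposure was 24 and/or 48 h, then MTT for at least 4 h, with absorbance read at 570/630 nm. Each condition had at least 3 replicates, reported as mean ± SD of a representative experiment repeated at least three times.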

[4] = system: Trichophyton mentagrophytes; assay: Antifungal activity against Trichophyton mentagrophytes IBT 2724 at 50 uM after 7 days by micro broth dilution method; type: functional; settings: for inhibition at 50 µM: IBT 2724, 168 h; procedure, shortened: as §1
Trichophyton rubrum [5] = assay: Antifungal activity against Trichophyton rubrum IBT 29284 at 50 uM after 7 days by micro broth dilution method; type: functional; settings: for inhibition at 50 µM: IBT 29284, 168 h; procedure, shortened: as §2
MDA-MB-231 [6] = assay: Cytotoxicity against human MDA-MB-231 cells assessed as cell viability at 50 uM after 48 hrs by MTT assay; type: functional; settings: for inhibition at 50 µM: MDA-MB-231, 48 h; procedure, shortened: as §3
SCC114 = assay: Cytotoxicity against human SCC114 cells by phenotype-based spindle multipolarity assay; type: functional, cell-based

| SMILES | IC50 [1] [µM] | IC50 (Trichophyton rubrum [2]) [µM] | IC50 (MDA-MB-231 [3]) [µM] | inhibition (Trichophyton rubrum [5]) | other results |
| --- | --- | --- | --- | --- | --- |
| COc1cc(OC)c2c(c1Cl)O[C@]1(C2=O)C(OCc2ccc(C(F)(F)F)cc2)=CC(=O)C[C@H]1C | 0.15 | 1.5 | 7 | – | – |
| COc1cccc(COC2=CC(=O)[C@@]3(Oc4c(Cl)c(OC)cc(OC)c4C3=O)[C@H](C)C2)c1 | – | – | 25 | inactive | inhibition at 50 µM [4]: < 50% |
| COC1=CC(=O)C[C@@H](C)[C@]12Oc1c(Cl)c(OC)c([N+](=O)[O-])c(OC)c1C2=O | – | – | – | inactive | inhibition [4]: inactive; inhibition (MDA-MB-231 [6]): inactive |
| COc1cc(OC)c2c(c1Cl)O[C@]1(C2=O)C(OCc2cccnc2)=CC(=O)C[C@H]1C | 0.35 | – | 10 | – | inhibition at 50 µM (Trichophyton rubrum [5]): < 50% |
| COc1cc(OC)c2c(c1Cl)O[C@]1(C2=O)C(OCc2ccccn2)=CC(=O)C[C@H]1C | 1.3 | – | 32 | – | inhibition at 50 µM (Trichophyton rubrum [5]): < 50% |
| COc1cc(OC)c2c(c1Cl)O[C@]1(C2=O)C(OCc2ccncc2)=CC(=O)C[C@H]1C | – | – | 19 | – | inhibition at 50 µM [4]: < 50%; inhibition at 50 µM (Trichophyton rubrum [5]): < 50% |
| COc1ccc(COC2=CC(=O)C[C@@H](C)[C@]23Oc2c(Cl)c(OC)cc(OC)c2C3=O)cc1 | – | – | – | inactive | inhibition [4]: inactive; inhibition at 50 µM (MDA-MB-231 [6]): < 50% |
| COC1=CC(=O)C[C@@H](C)[C@]12Oc1c(Cl)c(OC)c(N)c(OC)c1C2=O | – | – | – | inactive | inhibition [4]: inactive; inhibition (MDA-MB-231 [6]): inactive |
| COc1cc(OC)c2c(c1Cl)O[C@]1(C2=O)C(OCc2ccccc2)=CC(=O)C[C@H]1C | 0.26 | 1.1 | 2.1 | – | – |
| CCOc1cc(OC)c(Cl)c2c1C(=O)[C@@]1(O2)C(OC)=CC(=O)C[C@H]1C | 0.29 | 2 | – | – | inhibition (MDA-MB-231 [6]): inactive |
| CCCOC1=C(I)C(=O)C[C@@H](C)[C@]12Oc1c(Cl)c(OC)cc(OC)c1C2=O | 0.23 | 1.6 | 8 | – | – |
| COc1cc(OC)c2c(c1Cl)O[C@]1(C2=O)C(OC2CCCC2)=CC(=O)C[C@H]1C | 0.24 | 2.5 | 3.2 | – | – |
| COc1cc(OC)c2c(c1Cl)O[C@]1(C(=O)CC(=O)C[C@@H]1C)C2=O (relative stereo) | – | – | – | inactive | inhibition at 50 µM [4]: < 50%; inhibition (MDA-MB-231 [6]): inactive |
| COC1=CC(=O)C[C@@H](C)[C@]12Oc1c(Cl)c(OC)cc(O)c1C2=O | – | – | – | inactive | inhibition at 50 µM [4]: < 50%; inhibition (MDA-MB-231 [6]): inactive |
| COC1=C(I)C(=O)C[C@@H](C)[C@]12Oc1c(Cl)c(OC)cc(OC)c1C2=O | – | – | 22 | inactive | inhibition at 50 µM [4]: < 50% |
| COc1ccccc1COC1=CC(=O)C[C@@H](C)[C@]12Oc1c(Cl)c(OC)cc(OC)c1C2=O | 0.7 | – | 11 | – | inhibition at 50 µM (Trichophyton rubrum [5]): < 50% |
| COC1=CC(=O)C[C@@H](C)[C@]12Oc1c(Cl)c(OC)cc(OCc3ccccc3)c1C2=O | 0.25 | – | 20 | inactive | inhibition (SCC114): inactive |
| COc1cc(OC)c2c(c1Cl)O[C@@]1(C2=O)[C@H](C)C[C@H](O)C[C@@H]1OC | 3 | – | – | – | inhibition at 50 µM (Trichophyton rubrum [5]): < 50%; inhibition (MDA-MB-231 [6]): inactive |
| CCCOC1=CC(=O)[C@@]2(Oc3c(Cl)c(OC)cc(OC)c3C2=O)[C@H](C)C1 | – | – | 43 | inactive | inhibition (SCC114): inactive; inhibition at 50 µM [4]: < 50% |
| COc1cccc(COC2=CC(=O)C[C@@H](C)[C@]23Oc2c(Cl)c(OC)cc(OC)c2C3=O)c1 | 0.14 | 0.96 | 8.1 | – | – |
| COc1cc(OC)c2c(c1Cl)O[C@]1(C2=O)C(Cl)=CC(=O)C[C@H]1C | – | – | 3.2 | – | inhibition at 50 µM [4]: < 50%; inhibition at 50 µM (Trichophyton rubrum [5]): < 50% |

| SMILES | IC50 [1] [µM] | IC50 (Trichophyton rubrum [2]) [µM] | IC50 (MDA-MB-231 [3]) [µM] | inhibition (Trichophyton rubrum [5]) | other results |
| --- | --- | --- | --- | --- | --- |
| COc1cc(OC)c2c(c1Cl)O[C@]1(C2=O)C(Oc2ccccc2)=CC(=O)C[C@H]1C | 1.6 | 6.1 | 7.2 | – | – |
| COc1cc(OC)c2c(c1Cl)O[C@]1(C2=O)C(OCc2ccc(F)cc2)=CC(=O)C[C@H]1C | 0.041 | 0.83 | 6.5 | – | – |
| CCOC1=CC(=O)C[C@@H](C)[C@]12Oc1c(Cl)c(OC)cc(OC)c1C2=O | 0.25 | 0.69 | 13 | – | – |
| COc1cc(OC)c2c(c1Cl)O[C@]1(C2=O)C(OCc2ccc(-c3ccccc3)cc2)=CC(=O)C[C@H]1C | – | – | 5.8 | inactive | inhibition [4]: inactive |
| COc1cc(OC)c2c(c1Cl)O[C@]1(C2=O)C(OCC23CC4CC(CC(C4)C2)C3)=CC(=O)C[C@H]1C | – | – | 4.7 | inactive | inhibition [4]: inactive |
| COc1cc(OC)c2c(c1Cl)O[C@]1(C2=O)C(OC(C)C)=CC(=O)C[C@H]1C | 0.11 | 3.1 | 11 | – | – |
| COc1cc(OC)c2c(c1Cl)O[C@]1(C2=O)C(SCc2ccccc2)=CC(=O)C[C@H]1C | 0.058 | 1.3 | 4.7 | – | – |
| COc1cc(OC)c2c(c1Cl)O[C@]1(C2=O)C(OCC2CC2)=CC(=O)C[C@H]1C | 0.06 | 1.5 | 9.4 | – | – |
| COc1cc(OC)c2c(c1Cl)O[C@]1(C2=O)C(OCc2ccc(C)cc2)=CC(=O)C[C@H]1C | 0.24 | 1 | 1.8 | – | – |
| COC1=CC(=O)C[C@@H](C)[C@]12Oc1c(Cl)c(OC)cc(OCc3cccc4ccccc34)c1C2=O | – | – | 17 | inactive | inhibition [4]: inactive |
| COc1cc(OC)c2c(c1Cl)O[C@]1(C2=O)C(OCc2ccc(CO)cc2)=CC(=O)C[C@H]1C | 1.7 | – | 2.8 | – | inhibition at 50 µM (Trichophyton rubrum [5]): < 50% |
| COc1cc(OC)c2c(c1Cl)O[C@]1(C2=O)C(OCc2cccc3ccccc23)=CC(=O)C[C@H]1C | 0.25 | 2.6 | 13 | – | – |
| CCOc1cc(OC)c2c(c1Cl)O[C@]1(C2=O)C(OC)=CC(=O)C[C@H]1C | 0.062 | 1.3 | 36 | – | – |
| COc1cc(O)c(Cl)c2c1C(=O)[C@@]1(O2)C(=O)C=C(O)C[C@H]1C | – | – | – | inactive | inhibition [4]: inactive; inhibition (MDA-MB-231 [6]): inactive |
| COc1cc(OC)c2c(c1Cl)O[C@@]1(C(=O)C=C(Cl)C[C@H]1C)C2=O | – | – | 1 | inactive | inhibition [4]: inactive |
| COc1cc(OC)c2c(c1Cl)O[C@]1(C2=O)C(OCCc2ccccc2)=CC(=O)C[C@H]1C | 0.28 | – | 17 | – | inhibition at 50 µM (Trichophyton rubrum [5]): < 50% |
| COC1=CC(=O)C[C@@H](C)[C@]12Oc1c(Cl)c(O)cc(OC)c1C2=O | – | – | – | inactive | inhibition [4]: inactive; inhibition at 50 µM (MDA-MB-231 [6]): < 50% |
| COc1cc(OC)c2c(c1Cl)O[C@]1(C2=O)C(=O)C(C)(C)C(=O)C[C@H]1C | – | – | – | inactive | inhibition [4]: inactive; inhibition (MDA-MB-231 [6]): inactive |
| COc1cc(OC)c2c(c1Cl)O[C@]1(C2=O)C(OCc2ccccc2)=C(I)C(=O)C[C@H]1C | 1.1 | – | – | inactive | inhibition at 50 µM (MDA-MB-231 [6]): < 50% |
| CCCCCOc1cc(OC)c(Cl)c2c1C(=O)[C@@]1(O2)C(OC)=CC(=O)C[C@H]1C | 0.17 | – | – | – | inhibition at 50 µM (Trichophyton rubrum [5]): < 50%; inhibition at 50 µM (MDA-MB-231 [6]): < 50% |
